Key:
NIH3T3 = experiment: Cytotoxicity against mouse NIH/3T3 cells by MTT assay; type: cell-based
Procedure, shortened: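 NIH/3T3 mouse embryonic fibroblasts seeded at 1x10^4 cells per well and grown per supplier recommendations. Compounds tested over 0.0316-1000 µM by MTT reduction to formazan; IC50 determined.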

Salmonella typhimurium [1] = experiment: Genotoxicity in Salmonella typhimurium TA100 assessed as increase in number of revertants at 2.5 mg/ml in absence of aroclor-1254-induced Sprague-Dawley rat liver microsomal S9 fraction by Ames-MPF assay relative to baseline; type: toxicity; conditions: salmonella enterica subsp. enterica serovar typhimurium, microsomes
Procedure, shortened: (§1)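 AmesMPF 98/100 fluctuation format with S. typhimurium TA98 (frameshift) and TA100 (base-pair substitution), run with and without S9. Compounds were made up in DMSO at 0.156–5 mg/mL, six levels; solvent control was 4% DMSO. With S9, positive controls were 2-aminoanthracene at 1 µg/mL (TA98) and 2.5 µg/mL (TA100). Wells turned yellow by pH drop were scored positive. Fold over baseline is mean positive wells divided by (zero-dose mean + 1 SD). Student's t-test, p<0.05.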

Salmonella typhimurium [2] = experiment: Genotoxicity in Salmonella typhimurium TA98 assessed as increase in number of revertants at 0.3125 mg/ml in presence of aroclor-1254-induced Sprague-Dawley rat liver microsomal S9 fraction by Ames-MPF assay relative to baseline; type: toxicity; conditions: salmonella enterica subsp. enterica serovar typhimurium, microsomes; procedure, shortened: as §1
Salmonella typhimurium [3] = experiment: Genotoxicity in Salmonella typhimurium TA100 assessed as increase in number of revertants at 0.625 mg/ml in absence of aroclor-1254-induced Sprague-Dawley rat liver microsomal S9 fraction by Ames-MPF assay relative to baseline; type: toxicity; conditions: salmonella enterica subsp. enterica serovar typhimurium, microsomes; procedure, shortened: as §1
[4] = biological target: T1, Amine oxidase [flavin-containing] B (Homo sapiens, UniProt P27338); experiment: Non-competitive inhibition of recombinant human MAO-B expressed in baculovirus infected BTI insect cells using varying levels of tyramine as substrate pretreated for 30 mins followed by substrate addition measured for 30 mins by Line-weaver burk plot method
T1 sequence (P27338 whole entry): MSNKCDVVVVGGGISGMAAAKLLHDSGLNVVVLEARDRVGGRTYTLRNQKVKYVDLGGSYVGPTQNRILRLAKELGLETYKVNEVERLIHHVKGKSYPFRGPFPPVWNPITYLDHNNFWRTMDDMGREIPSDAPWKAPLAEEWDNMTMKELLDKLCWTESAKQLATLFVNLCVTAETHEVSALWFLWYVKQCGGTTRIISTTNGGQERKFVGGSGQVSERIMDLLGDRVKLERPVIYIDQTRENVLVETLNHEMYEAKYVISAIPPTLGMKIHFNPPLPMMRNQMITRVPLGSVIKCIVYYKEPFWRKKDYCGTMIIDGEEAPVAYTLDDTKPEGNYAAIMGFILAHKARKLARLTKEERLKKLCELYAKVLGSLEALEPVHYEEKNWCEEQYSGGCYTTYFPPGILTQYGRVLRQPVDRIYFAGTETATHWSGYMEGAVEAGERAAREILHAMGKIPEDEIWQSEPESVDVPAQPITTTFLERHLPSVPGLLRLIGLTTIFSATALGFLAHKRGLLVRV
Procedure, shortened: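 hMAO-B preincubated 30 min at 37°C with inhibitor at five concentrations. Working solution with tyramine at 20, 10, 5, 2.5, 1.25 and 0.625 µM then added, and fluorescence (Ex/Em 535/587 nm) followed for 30 min alongside an inhibitor-free run; quadruplicate. Inhibition type from Lineweaver-Burk plots; Ki from x-intercept of Vmax replotted against inhibitor concentration.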

[5] = biological target: T1, Amine oxidase [flavin-containing] B; experiment: Inhibition of recombinant human MAO-B expressed in baculovirus infected BTI insect cells using tyramine as substrate pretreated for 30 mins followed by substrate addition incubated for 30 mins measured at 5 mins interval by horse-radish peroxidase/amplex red-based fluorometric method; type: cell-based
Salmonella typhimurium [6] = experiment: Genotoxicity in Salmonella typhimurium TA98 assessed as increase in number of revertants at 0.625 mg/ml in presence of aroclor-1254-induced Sprague-Dawley rat liver microsomal S9 fraction by Ames-MPF assay relative to baseline; type: toxicity; conditions: salmonella enterica subsp. enterica serovar typhimurium, microsomes; procedure, shortened: as §1
Salmonella typhimurium [7] = experiment: Genotoxicity in Salmonella typhimurium TA98 assessed as increase in number of revertants at 2.5 mg/ml in absence of aroclor-1254-induced Sprague-Dawley rat liver microsomal S9 fraction by Ames-MPF assay relative to baseline; type: toxicity; conditions: salmonella enterica subsp. enterica serovar typhimurium, microsomes; procedure, shortened: as §1
Salmonella typhimurium [8] = experiment: Genotoxicity in Salmonella typhimurium TA98 assessed as increase in number of revertants at 2.5 mg/ml in presence of aroclor-1254-induced Sprague-Dawley rat liver microsomal S9 fraction by Ames-MPF assay relative to baseline; type: toxicity; conditions: salmonella enterica subsp. enterica serovar typhimurium, microsomes; procedure, shortened: as §1
Salmonella typhimurium [9] = experiment: Genotoxicity in Salmonella typhimurium TA100 assessed as increase in number of revertants at 2.5 mg/ml in presence of aroclor-1254-induced Sprague-Dawley rat liver microsomal S9 fraction by Ames-MPF assay relative to baseline; type: toxicity; conditions: salmonella enterica subsp. enterica serovar typhimurium, microsomes; procedure, shortened: as §1

Structure (SMILES)	IC50 (NIH3T3)	fold change (FC) (Salmonella typhimurium [1])	fold change (FC) (Salmonella typhimurium [2])	fold change (FC) (Salmonella typhimurium [3])	Ki [4]	IC50 [5]	fold change (FC) (Salmonella typhimurium [6])	fold change (FC) (Salmonella typhimurium [7])	fold change (FC) (Salmonella typhimurium [8])	fold change (FC) (Salmonella typhimurium [9])
C#CCn1c(-c2ccc(C(=O)N/N=C/c3cccnc3)cc2)nc2ccccc21	316 µM	0.74	0.35	0.84	0.15 to 0.151 µM	0.075 µM	0.35	0.4	0.52	0.27
C#CCn1c(-c2ccc(C(=O)N/N=C/c3ccc(F)cc3)cc2)nc2ccccc21	≥ 1000 µM	1.78	2.13	0.69	–	0.136 µM	2.01	0.28	2.95	1.88

— ChEMBL document CHEMBL4038273, “MAO enzymes inhibitory activity of new benzimidazole derivatives including hydrazone and propargyl side chains” (Eur J Med Chem, 2017)
